# According to ChEMBL document CHEMBL4052614, “Novel 3',5'-diprenylated chalcones inhibited the proliferation of cancer cells in vitro by inducing cell apoptosis and arresting cell cycle phase” (Eur J Med Chem, 2017):
# Active and inactive are the calls of the source. The calls are words filed in the database; no cut-off is given here.
# How the values were obtained:
# HEL [1] = test: Potency index, ratio of compound effect to (E)-2-Hydroxy-4,4-dimethoxy-3,5-diprenylchalcone effect for growth inhibition of HEL cells; format: functional, Homo sapiens
# HEL [2] = test: Cell cycle arrest in HEL cells assessed as increase in G1 phase accumulation at 5 umol/L after 48 hrs by propidium iodide staining based flow cytometry; format: functional; conditions: Homo sapiens
# Method in brief: (§1)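 Cells grown in DMEM with 10% FBS and penicillin/streptomycin at 37 °C, 5% CO2, and passaged at least 3 times after thawing. Treated 48 h at 5 µmol/L, DMSO-treated controls. Harvested by trypsin, PBS-washed, fixed in ice-cold ethanol, blocked 1 h at 4 °C in 5% BSA/PBS, RNase 1 µg/mL 30 min at 37 °C, PI 20 µg/mL final. Phase percentages read from PI histograms. Mean ± SD, three independent experiments.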
# K562 [3] = test: Cytotoxicity against human K562 cells after 48 hrs by MTT assay; format: functional, cell-based
# Method in brief: (§2)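 Cells kept in DMEM/10% FBS at 37 °C, 5% CO2, seeded at 4×10^3–8×10^3 cells/well and left 24 h to adhere. Exposed 48 h to a range of concentrations. MTT (5 mg/mL solution) added for 4 h at 37 °C, formazan dissolved in DMSO, absorbance read at 490 nm. IC50 derived from concentration–inhibition relation. Doxorubicin as positive control.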
# PC-3 [4] = test: Induction of apoptosis in human PC3 cells assessed as spindle like formation at 5 umol/L after 48 hrs by inverted microscopic method; format: functional, cell-based
# Method in brief: (§3)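 Cells cultured in DMEM/10% FBS at 37 °C, 5% CO2. Exposed 48 h to 5 µmol/L compound alongside DMSO controls. Morphology (cell number, rounding, spacing, apoptotic bodies, spindle shape) observed under an inverted microscope with CCD camera.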
# MDA-MB-231 [5] = test: Cell cycle arrest in human MDA-MB-231 cells assessed as increase in G2 phase accumulation at 5 umol/L after 48 hrs by propidium iodide staining based flow cytometry; format: functional; method in brief: as §1
# PC-3 [6] = test: Induction of apoptosis in human PC3 cells assessed as necrotic cells at 5 umol/L after 48 hrs by annexin V-FITC/propidium iodide staining based flow cytometry (reference value: 4.6%); format: functional
# K562 [7] = test: Induction of apoptosis in human K562 cells assessed as viable cells at 5 umol/L after 48 hrs by annexin V-FITC/propidium iodide staining based flow cytometry (reference value: 92.6%); format: functional; conditions: K562, 48 h, read-out: Activity
# HEL [8] = test: Induction of apoptosis in HEL cells assessed as early apoptotic cells at 5 umol/L after 48 hrs by annexin V-FITC/propidium iodide staining based flow cytometry (reference value: 2.6 to 4.2%); format: functional, Homo sapiens
# PC-3 [9] = test: Cell cycle arrest in human PC3 cells assessed as decrease in G2 phase accumulation at 5 umol/L after 48 hrs by propidium iodide staining based flow cytometric method; format: functional; method in brief: as §1
# K562 [10] = test: Induction of morphological changes in human K562 cells assessed as increase in formation of apoptotic bodies at 5 umol/L after 48 hrs by inverted microscopic method; format: functional, cell-based; method in brief: as §3
# HEL [11] = test: Induction of apoptosis in HEL cells assessed as late apoptotic cells at 5 umol/L after 48 hrs by annexin V-FITC/propidium iodide staining based flow cytometry (reference value: 1.6 to 3.3%); format: functional, Homo sapiens
# MDA-MB-231 [12] = test: Induction of apoptosis in human MDA-MB-231 cells assessed as late apoptotic cells at 5 umol/L after 48 hrs by annexin V-FITC/propidium iodide staining based flow cytometry (reference value: 2.2%); format: functional
# MDA-MB-231 [13] = test: Induction of morphological changes in human MDA-MB-231 cells assessed as increase in intracellular space at 5 umol/L after 48 hrs by inverted microscopic method; format: functional, cell-based; method in brief: as §3
# K562 [14] = test: Induction of morphological changes in human K562 cells assessed as increase in intracellular space at 5 umol/L after 48 hrs by inverted microscopic method; format: functional, cell-based; method in brief: as §3
# PC-3 [15] = test: Induction of apoptosis in human PC3 cells assessed as late apoptotic cells at 5 umol/L after 48 hrs by annexin V-FITC/propidium iodide staining based flow cytometry (reference value: 4.7%); format: functional
# HEL [16] = test: Cytotoxicity against HEL cells after 48 hrs by MTT assay; format: functional, cell-based; conditions: Homo sapiens; method in brief: as §2
# HEL [17] = test: Cell cycle arrest in HEL cells assessed as decrease in S phase accumulation at 5 umol/L after 48 hrs by propidium iodide staining based flow cytometry; format: functional; conditions: Homo sapiens; method in brief: as §1
# PC-3 [18] = test: Cell cycle arrest in human PC3 cells assessed as decrease in S phase accumulation at 5 umol/L after 48 hrs by propidium iodide staining based flow cytometric method; format: functional; method in brief: as §1
# MDA-MB-231 [19] = test: Cytotoxicity against human MDA-MB-231 cells after 48 hrs by MTT assay; format: functional, cell-based; method in brief: as §2
# MDA-MB-231 [20] = test: Induction of apoptosis in human MDA-MB-231 cells assessed as effect on cell adherence at 5 umol/L after 48 hrs by inverted microscopic method; format: functional, cell-based; method in brief: as §3
# MDA-MB-231 [21] = test: Induction of apoptosis in human MDA-MB-231 cells assessed as early apoptotic cells at 5 umol/L after 48 hrs by annexin V-FITC/propidium iodide staining based flow cytometry (reference value: 3%); format: functional
# PC-3 [22] = test: Induction of morphological changes in human PC3 cells assessed as increase in formation of apoptotic bodies at 5 umol/L after 48 hrs by inverted microscopic method; format: functional, cell-based
# Method in brief: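 PC3 cells were kept in DMEM with 10% FBS, penicillin and streptomycin at 37 °C under 5% CO2, and were passaged at least 3 times after thawing. Cells were seeded at 4 × 10^3 to 8 × 10^3 cells/well and left to adhere for 24 h. They were then exposed to 5 µmol/L compound for 48 h. Morphology was viewed by inverted microscope against DMSO-treated controls.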
# HEL [23] = test: Growth inhibition of HEL cells at 5 umol/L after 48 hrs by MTT assay relative to control; format: functional; conditions: Homo sapiens, read-out: GI
# Method in brief: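 Cells kept in DMEM/10% FBS at 37 °C, 5% CO2, seeded at 4×10^3–8×10^3 cells/well, 24 h attachment, then 48 h with compound at 5 µmol/L. MTT (5 mg/mL solution) added for 4 h at 37 °C, formazan taken up in DMSO, A490 read. Percent inhibition as mean ± SD of three independent experiments. Doxorubicin as positive control.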
# K562 [24] = test: Cell cycle arrest in human K562 cells assessed as decrease in G1 phase accumulation at 5 umol/L after 48 hrs by propidium iodide staining based flow cytometry; format: functional; method in brief: as §1
smiles,measurement,setting,value
COc1c(CC=C(C)C)cc(C(=O)/C=C/c2cccnc2)c(O)c1CC=C(C)C,Ratio,HEL [1],3 - 4
same,Activity,HEL [2],Active
same,Activity,K562 [3],Dose-dependent effect
same,IC50,"K562 [3]; K562, 48 h",2640 nM
same,Activity,PC-3 [4],Active
same,Activity,MDA-MB-231 [5],Active
same,Activity,PC-3 [6],10.6%
same,viability at 5 µM,K562 [7],64%
same,Activity,HEL [8],5.6%
same,Activity,PC-3 [9],Active
same,Activity,K562 [10],Active
same,Activity,HEL [11],7.1%
same,Activity,MDA-MB-231 [12],36.8%
same,Activity,MDA-MB-231 [13],Active
same,Activity,K562 [14],Active
same,Activity,PC-3 [15],42.7%
same,Activity,HEL [16],Dose-dependent effect
same,IC50,HEL [16],1850 nM
same,Activity,HEL [17],Active
same,Activity,PC-3 [18],Active
same,Activity,MDA-MB-231 [19],Dose-dependent effect
same,IC50,"MDA-MB-231 [19]; MDA-MB-231, 48 h",3140 nM
same,Activity,MDA-MB-231 [20],Active
same,Activity,MDA-MB-231 [21],13.8%
same,Activity,PC-3 [22],Active
same,inhibition of growth at 5 µM,HEL [23],91.7%
same,Activity,K562 [24],Active
